Data set [1] deals with C-X-C chemokine receptor type 4 (Homo sapiens) (UniProt P61073). The data set is described as follows: Inhibition of biotinylated TN14003 binding to CXCR4 in human MDA-MB-231 cells preincubated for 10 mins followed by TN14003 addition measured after 30 mins by rhodamine dye-based microscopic analysis. The class given is cell-based. The gist of the method:
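MDA-MB-231 cells (2×10^4, seeded two days before) exposed to compound at 1, 10, 100 or 1000 nM for 10 min at room temperature, fixed in ice-cold 4% paraformaldehyde, rehydrated in PBS, then 0.05 µg/mL biotinylated TN14003 for 30 min, streptavidin-rhodamine (1:150) 30 min. Fluorescence microscopy; EC = lowest concentration with significant reduction in rhodamine signal versus untreated.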

Data set [2] shares this target. Nature of the data set: Inhibition of CXCR4 in human MDA-MB-231 cells assessed as decrease in CXCL12-dependent cell invasion at 100 nM after 22 hrs by hematoxylin and eosin staining based matrigel assay relative to control. The class given is functional. In short, it runs like this: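 Matrigel invasion chamber. MDA-MB-231 cells pretreated with compound (100 nM) before seeding in top chamber; 200 ng/mL CXCL12α in serum-free medium in bottom chamber as chemoattractant. 22 h in humidified incubator; non-invading cells swabbed off, invaded cells fixed in methanol, H&E stained and counted; inhibition relative to untreated invasion.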

Data set [3] has the same target. Nature of the data set: Potency index, ratio of AMD3100 EC to compound EC for inhibition of biotinylated TN14003 binding to CXCR4 in human MDA-MB-231 cells. The class given is functional, cell-based.
The test system of data set [4] is Mus musculus. The data set is described as follows: Antiinflammatory activity in mouse assessed as inhibition of xylene-induced ear edema at 10 mg/kg, ip treated after 30 mins xylene administration measured after 2 hrs relative to control. The class given is functional. The gist of the method: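 Xylene (30 µL total, inner and outer surfaces) applied to right ear, saline to left ear; 5 mice per group. 30 min later, 10 mg/kg i.p. in 10% DMSO/90% of 45% hydroxypropyl-β-cyclodextrin in PBS; vehicle-injected controls. Sacrificed 2 h later; 7 mm ear plugs from both ears weighed, weight difference = edema; suppression % versus control group.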

Data set [5] is described as follows: Half life in nude mouse plasma at 30 mg/kg, iv administered as single dose by HPLC analysis. The class given is ADME, organism-based. In short, it runs like this:
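Nude mice (~20 g), anaesthetized with ketamine (90 mg/kg)/xylazine (4.5 mg/kg), given single 30 mg/kg i.v. dose in 10% DMSO/90% of 45% hydroxypropyl-β-cyclodextrin in PBS. Orbital sinus blood at 0, 5, 20, 50 min; centrifuged 13000 g, 4 °C, filtered (10000 NMWL). Filtrate HPLC on C18, acetonitrile–water (0.1% TFA) 50:50, 254 nm; half-life from peak areas.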

The target of data set [6] is C-X-C chemokine receptor type 4 (Homo sapiens) (UniProt P61073). The data set is described as follows: Inhibition of CXCR4 in human MDA-MB-231 cells assessed as decrease in CXCL12-induced Akt phosphorylation by Western blot analysis. The class given is functional, cell-based.
In a further data set the test system is MCF-10A. Nature of the data set: Cytotoxicity against human MCF10A cells assessed as reduction in cell viability at 10 uM after 24 hrs by MTT assay. The class given is cell-based. In short, it runs like this: (§1)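 MTT-type viability assay: cells seeded at 3000/well, grown 24 h at 37 °C, then exposed to compound for 24 h at 37 °C. CellTiter 96AQ reagent added for 2 h, absorbance read at 490 nm; compared with vehicle control.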

The target of data set [7] is C-X-C chemokine receptor type 4 (Homo sapiens) (UniProt P61073). Nature of the data set: Inhibition of CXCR4 in human MDA-MB-231 cells assessed as decrease in CXCL12-induced p44 phosphorylation at 0.1 nM by Western blot analysis. The class given is functional, cell-based.
For the next data set, the system named is MDA-MB-231. Nature of the data set: Cytotoxicity against human MDA-MB-231 cells assessed as reduction in cell viability at 10 uM after 24 hrs by MTT assay. Particulars: mda-mb-231, 24 h. The class given is cell-based. In short, it runs like this: as §1
Data set [8] deals with Mus musculus. The data set is described as follows: Antiinflammatory activity in mouse assessed as inhibition of xylene-induced swollen volume of ear at 10 mg/kg, ip treated after 30 mins xylene administration measured after 2 hrs. The class given is functional, organism-based.
The nature of data set [9]: Half life in human plasma. The class given is ADME.
Data set [10] concerns Mus musculus. The data set is described as follows: Antiinflammatory activity in mouse assessed as inhibition of xylene-induced thickness of ear at 10 mg/kg, ip treated after 30 mins xylene administration measured after 2 hrs. The class given is functional, organism-based.

Active and inactive are the calls of the source. The calls are words filed in the database; no cut-off is given here.

C-X-C chemokine receptor type 4 (Homo sapiens), sequence (P61073 whole entry): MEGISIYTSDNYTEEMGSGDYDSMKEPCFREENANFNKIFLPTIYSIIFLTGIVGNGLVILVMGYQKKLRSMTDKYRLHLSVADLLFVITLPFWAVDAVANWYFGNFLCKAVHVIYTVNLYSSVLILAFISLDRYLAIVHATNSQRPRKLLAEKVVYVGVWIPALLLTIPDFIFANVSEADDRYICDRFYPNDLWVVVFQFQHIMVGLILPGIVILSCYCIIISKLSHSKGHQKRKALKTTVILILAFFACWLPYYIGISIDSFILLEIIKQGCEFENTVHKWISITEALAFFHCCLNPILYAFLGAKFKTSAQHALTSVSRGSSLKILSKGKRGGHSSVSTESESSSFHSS

In turn, `O=C(NCc1ccc(CNS(=O)(=O)c2ccc(F)cc2)cc1)c1ccc(CNc2ncccn2)cc1` came in with an EC in [1] of more than 1000 nM.
In the case of `O=C(NCc1ccc(CNS(=O)(=O)c2cccc(Cl)c2)cc1)c1ccc(CNc2ncccn2)cc1`, the EC in data set [1] was 1 nM. The inhibition in [2] stood at 88%. Moreover, in [3], the Ratio was found to be 1000. Also, the inhibition result in the data set on Mus musculus [4] is “inactive”.
`O=C(NCc1ccc(CNS(=O)(=O)c2ccccc2Cl)cc1)c1ccc(CNc2ncccn2)cc1` gave an EC in data set [1] of 1000 nM.
Molecule `O=C(NCc1ccc(CNS(=O)(=O)c2ccccc2F)cc1)c1ccc(CNc2ncccn2)cc1` displayed an EC in [1] of 1000 nM.
Take `O=C(NCc1ccc(CNS(=O)(=O)c2ccc([N+](=O)[O-])cc2)cc1)c1ccc(CNc2ncccn2)cc1`: the EC in [1] amounted to 1000 nM.
As for `Cc1cccc(S(=O)(=O)NCc2ccc(CNC(=O)c3ccc(CNc4ncccn4)cc3)cc2)c1`, the EC in [1] came to 100 nM.
The molecule `Cc1ccccc1S(=O)(=O)NCc1ccc(CNC(=O)c2ccc(CNc3ncccn3)cc2)cc1` yielded an EC in data set [1] of 10 nM. Moreover, the Ratio in data set [3] turned out to be 100.
On to `O=C(NCc1ccc(CNS(=O)(=O)c2ccc3c(c2)CCO3)cc1)c1ccc(CNc2ncccn2)cc1`, for which the EC in [1] stood at 1000 nM.
For the molecule `O=C(NCc1ccc(CNS(=O)(=O)c2ccccc2)cc1)c1ccc(CNc2ncccn2)cc1`, the half-life in data set [5] is 0.333 h; in data set [9], 2.5 h. In [6], the inhibition entry is “Dose-dependent effect”. The Activity result with MCF-10A and in the data set with MDA-MB-231 was “Non-Toxic” each time. In [1], this molecule came in with an EC of 1 nM. Further, the inhibition result (in data set [7]; with Mus musculus [8]; with Mus musculus [10]) was “Active” each time. Further, the Ratio in [3] amounted to 1000. In addition, in the data set on Mus musculus [4], the inhibition in vivo at 10 mg/kg amounted to 67%.
Regarding `O=C(NCc1ccc(CNS(=O)(=O)c2ccc(-c3ccc(F)cc3)cc2)cc1)c1ccc(CNc2ncccn2)cc1`, the EC in data set [1] was determined as 1000 nM.
For the molecule `O=C(NCc1ccc(CNS(=O)(=O)c2cccnc2)cc1)c1ccc(CNc2ncccn2)cc1`, in data set [1], the EC was more than 1000 nM.
With `O=C(NCc1ccc(CNS(=O)(=O)c2ccc(F)c(F)c2)cc1)c1ccc(CNc2ncccn2)cc1`, the EC in data set [1] is 100 nM. Further, the inhibition result with Mus musculus [4] is “inactive”.
In turn, `O=C(NCc1ccc(CNS(=O)(=O)c2cccc(F)c2)cc1)c1ccc(CNc2ncccn2)cc1` displayed an EC in [1] of 1000 nM.
As to `O=C(NCc1ccc(CNS(=O)(=O)c2cccc(C(F)(F)F)c2)cc1)c1ccc(CNc2ncccn2)cc1`, the EC in data set [1] worked out at 1000 nM.
Turning to `O=C(NCc1ccc(CNS(=O)(=O)c2cccc3ccccc23)cc1)c1ccc(CNc2ncccn2)cc1`, the EC in data set [1] was found to be 1000 nM.
`Cc1ccc(S(=O)(=O)NCc2ccc(CNC(=O)c3ccc(CNc4ncccn4)cc3)cc2)cc1`: in [1], the EC worked out at 100 nM. In data set [2], the inhibition is 87%. The inhibition in vivo at 10 mg/kg with Mus musculus [4] worked out at 37%.
Consider `O=C(NCc1ccc(CNS(=O)(=O)c2ccc(Cl)cc2)cc1)c1ccc(CNc2ncccn2)cc1`, for which, in data set [1], the EC came out at 100 nM. Moreover, the inhibition in vivo at 10 mg/kg in the data set with Mus musculus [4] is 30%.
